Experimental data: ChEMBL document CHEMBL3797149, “1-Sulfonyl-6-Piperazinyl-7-Azaindoles as potent and pseudo-selective 5-HT6 receptor antagonists” (Bioorg Med Chem Lett, 2016)
pIC50, pKi: −log10 of the molar value. The source made the active and inactive calls. The rule behind the calls is not given here.

Experiments:
D(2) dopamine receptor [1] = biological target: T1, D(2) dopamine receptor (Homo sapiens, UniProt P14416); test: Displacement of [3H]NMSP from human dopamine D2S receptor expressed in CHO cell membrane incubated for 1 hr by scintillation counting method; format: cell membranes
In short: (§1)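 Competition binding: [3H]-LSD displacement for 5-HT6 and [3H]-NMSP displacement for D2. Eight compound concentrations, 5 × 10^-6 to 5 × 10^-13 M, each tested in triplicate. Affinity is reported as Ki.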

CHO = test: Selectivity ratio of Ki for human dopamine D2S receptor expressed in CHO cell membrane to Ki for human 5HT6 receptor in HEK293 cell membrane; format: cell-based
In short: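 Ki values come from in-house competition binding: [3H]-LSD displacement at 5-HT6 and [3H]-NMSP displacement at D2. Compounds were tested at eight concentrations from 5×10^-6 to 5×10^-13 M in triplicate. The ratio is D2 Ki divided by 5-HT6 Ki.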

[2] = biological target: T2, 5-hydroxytryptamine receptor 6 (Homo sapiens, UniProt P50406); test: Displacement of [3H]LSD from human 5HT6 receptor in HEK293 cell membrane incubated for 1 hr by scintillation counting method; format: cell membranes; in short: as §1
[3] = Kinetic solubility in sorensen buffer at pH 7.4 incubated for 1 hr by UV-Visible spectrophotometry; format: physicochemical; details: read-out: Kinetic_solubility
D(2) dopamine receptor [4] = biological target: T1, D(2) dopamine receptor; test: Displacement of [3H]methyl-spiperone from human recombinant dopamine D2S receptor expressed in HEK293 cells at 1 uM incubated for 60 mins by scintillation counting method relative to control; format: cell-based
In short: (§2)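 Single-point screen at 1 µM (final) within a 106-target panel of neurotransmitter receptors, transporters and ion channels. Read-out is % radioligand displacement.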

[5] = biological target: D(3) dopamine receptor (Homo sapiens) (UniProt P35462); test: Displacement of [3H]methyl-spiperone from human recombinant dopamine D3 receptor expressed in CHO cells at 1 uM incubated for 60 mins by scintillation counting method relative to control; format: cell-based
In short: (§3)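 Tested at a single concentration in a contract panel of 106 neurotransmitter receptors, transporters and ion channels. Read-out is percent radioligand displacement.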

[6] = biological target: T2, 5-hydroxytryptamine receptor 6; test: Displacement of [3H]LSD from human recombinant 5HT6 receptor expressed in CHO cells at 1 uM incubated for 120 mins by scintillation counting method relative to control; format: cell-based; in short: as §2
[7] = biological target: 5-hydroxytryptamine receptor 1B (Rattus norvegicus) (UniProt P28564); test: Displacement of [125I]CYP from 5HT1B receptor in rat cerebral cortex at 1 uM incubated for 120 mins by scintillation counting method relative to control; format: tissue-based; in short: as §3
[8] = Passive permeability of compound after 4 hrs by sink-PAMPA assay; format: ADME; details: read-out: permeability
Cytochrome P450 3A4 = Cytochrome P450 3A4 (Homo sapiens, UniProt P08684); test: Inhibition of human recombinant CYP3A4 using 7-benzyloxy-trifluoromethylcoumarin as substrate incubated for 30 mins by fluorescence analysis in presence of NADPH; format: ADME
Cytochrome P450 2D6 = Cytochrome P450 2D6 (Homo sapiens, UniProt P10635); test: Inhibition of human recombinant CYP2D6 using AMMC as substrate incubated for 45 mins by fluorescence analysis in presence of NADPH; format: ADME
Mus musculus [9] = test: Procognitive effect in CD1 mouse assessed as reversal of scopolamine-induced amnesia by measuring time spent in open arm in acquisition phase at 0.3 to 10 mg/kg, sc pretreated for 10 mins followed by scopolamine injection measured after 30 mins by elevated […] maze test; format: functional, organism-based
In short: (§4)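 Elevated plus maze in mice. Test article is given subcutaneously, then scopolamine 10 min later. In the acquisition phase (T1), open-arm time % ([open/(open+enclosed)]×100) and transfer latency to the enclosed arm are recorded. Retention phase (T2) follows 24 h later. n = 13–15 per group; data shown as mean ± SEM and median.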

Mus musculus [10] = test: Procognitive effect in CD1 mouse assessed as reversal of scopolamine-induced amnesia by measuring time spent in open arm in retention phase at 0.3 to 10 mg/kg, sc pretreated for 10 mins followed by scopolamine injection measured after 24 hrs by elevated […] maze test; format: functional, organism-based; in short: as §4

T2 sequence (P50406 whole entry): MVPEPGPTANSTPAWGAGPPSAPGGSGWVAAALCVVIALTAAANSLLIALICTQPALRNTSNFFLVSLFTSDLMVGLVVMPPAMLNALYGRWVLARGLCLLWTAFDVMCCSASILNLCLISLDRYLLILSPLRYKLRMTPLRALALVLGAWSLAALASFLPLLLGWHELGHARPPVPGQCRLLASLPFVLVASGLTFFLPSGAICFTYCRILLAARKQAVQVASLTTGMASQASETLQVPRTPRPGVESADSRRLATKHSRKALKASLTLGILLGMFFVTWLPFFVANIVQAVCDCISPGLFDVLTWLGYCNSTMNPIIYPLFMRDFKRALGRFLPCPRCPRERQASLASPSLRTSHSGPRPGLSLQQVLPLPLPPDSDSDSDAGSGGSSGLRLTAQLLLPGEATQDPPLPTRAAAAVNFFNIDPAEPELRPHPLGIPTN
T1 sequence (P14416 whole entry): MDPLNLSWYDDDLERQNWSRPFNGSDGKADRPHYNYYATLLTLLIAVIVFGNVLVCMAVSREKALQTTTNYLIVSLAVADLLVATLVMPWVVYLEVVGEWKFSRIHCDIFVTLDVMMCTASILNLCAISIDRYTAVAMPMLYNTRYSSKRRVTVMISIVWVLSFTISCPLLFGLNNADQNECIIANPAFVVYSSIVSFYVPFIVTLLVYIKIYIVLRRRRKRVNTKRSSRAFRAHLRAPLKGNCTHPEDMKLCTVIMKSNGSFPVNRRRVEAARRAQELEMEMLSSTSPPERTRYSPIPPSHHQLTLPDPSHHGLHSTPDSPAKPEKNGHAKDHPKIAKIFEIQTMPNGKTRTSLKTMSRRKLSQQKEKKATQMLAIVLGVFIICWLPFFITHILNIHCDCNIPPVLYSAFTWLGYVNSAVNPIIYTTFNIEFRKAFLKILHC
Sequence of Cytochrome P450 3A4 (P08684 whole entry): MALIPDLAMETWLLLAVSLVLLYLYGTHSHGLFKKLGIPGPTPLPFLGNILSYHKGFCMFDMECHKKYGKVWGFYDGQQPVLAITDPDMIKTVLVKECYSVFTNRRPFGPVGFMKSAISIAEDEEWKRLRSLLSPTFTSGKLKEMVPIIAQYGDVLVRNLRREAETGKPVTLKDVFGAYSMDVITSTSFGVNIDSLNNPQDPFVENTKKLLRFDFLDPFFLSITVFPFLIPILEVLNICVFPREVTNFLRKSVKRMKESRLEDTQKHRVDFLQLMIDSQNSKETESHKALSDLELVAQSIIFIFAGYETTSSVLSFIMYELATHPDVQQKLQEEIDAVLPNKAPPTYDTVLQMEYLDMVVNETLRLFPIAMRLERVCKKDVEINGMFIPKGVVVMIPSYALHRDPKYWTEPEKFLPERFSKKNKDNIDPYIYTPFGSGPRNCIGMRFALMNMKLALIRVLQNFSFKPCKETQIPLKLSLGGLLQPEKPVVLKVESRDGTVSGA
Sequence of 5-hydroxytryptamine receptor 1B (Rattus norvegicus) (P28564 whole entry): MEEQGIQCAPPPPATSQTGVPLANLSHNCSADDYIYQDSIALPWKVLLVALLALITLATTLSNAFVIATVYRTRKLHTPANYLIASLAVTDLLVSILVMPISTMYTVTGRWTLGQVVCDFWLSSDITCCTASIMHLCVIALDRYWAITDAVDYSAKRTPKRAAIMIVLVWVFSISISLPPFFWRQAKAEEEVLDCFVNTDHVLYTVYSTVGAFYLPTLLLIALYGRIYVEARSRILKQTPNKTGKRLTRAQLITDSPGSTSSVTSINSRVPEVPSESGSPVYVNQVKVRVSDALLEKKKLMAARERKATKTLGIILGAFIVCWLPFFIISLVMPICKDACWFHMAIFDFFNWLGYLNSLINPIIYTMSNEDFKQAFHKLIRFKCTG
Sequence of Cytochrome P450 2D6 (P10635 whole entry): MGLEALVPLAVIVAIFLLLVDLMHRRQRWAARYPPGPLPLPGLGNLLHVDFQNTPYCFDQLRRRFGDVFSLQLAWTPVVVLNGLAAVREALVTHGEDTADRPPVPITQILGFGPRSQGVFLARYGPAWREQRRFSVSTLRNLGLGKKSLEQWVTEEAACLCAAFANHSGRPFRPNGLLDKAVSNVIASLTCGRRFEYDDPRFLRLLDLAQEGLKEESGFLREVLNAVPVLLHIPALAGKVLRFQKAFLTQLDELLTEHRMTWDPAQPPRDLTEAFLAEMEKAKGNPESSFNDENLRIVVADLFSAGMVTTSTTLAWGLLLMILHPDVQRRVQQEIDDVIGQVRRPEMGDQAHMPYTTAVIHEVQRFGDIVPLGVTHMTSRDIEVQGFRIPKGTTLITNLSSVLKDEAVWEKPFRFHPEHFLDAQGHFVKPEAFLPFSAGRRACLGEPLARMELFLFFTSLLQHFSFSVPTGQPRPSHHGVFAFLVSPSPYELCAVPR
Sequence of D(3) dopamine receptor (Homo sapiens) (P35462 whole entry): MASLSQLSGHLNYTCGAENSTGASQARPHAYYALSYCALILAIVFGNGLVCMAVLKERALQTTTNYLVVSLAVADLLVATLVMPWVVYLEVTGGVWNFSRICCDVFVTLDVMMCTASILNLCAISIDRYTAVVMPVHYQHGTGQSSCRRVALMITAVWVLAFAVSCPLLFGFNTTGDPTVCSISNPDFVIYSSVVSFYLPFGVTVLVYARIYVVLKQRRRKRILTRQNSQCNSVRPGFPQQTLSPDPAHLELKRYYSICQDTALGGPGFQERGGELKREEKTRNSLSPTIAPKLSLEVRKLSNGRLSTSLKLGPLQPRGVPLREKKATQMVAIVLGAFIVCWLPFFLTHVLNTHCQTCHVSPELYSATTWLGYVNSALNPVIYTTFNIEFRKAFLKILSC

Compound | pKi (D(2) dopamine receptor [1]) | pKi [2] | Ratio Ki (CHO) | other results
CC(C)S(=O)(=O)n1ccc2c(-c3ccc(C(F)(F)F)cc3)cc(N3CCN(C)CC3)nc21 | 7.60 | 8.22 | 4 | 
CC(C)CS(=O)(=O)n1ccc2c(-c3cccc(C(F)(F)F)c3)cc(N3CCN(C)CC3)nc21 | 6.20 | 7.32 | 13 | 
CC(C)CS(=O)(=O)n1ccc2c(-c3ccc(C(F)(F)F)cc3)cc(N3CCN(C)CC3)nc21.O=S(=O)(O)O |  |  |  | solubility kinetic at 1 h [3]: 10 µg/mL
Cc1noc(C)c1-c1cc(N2CCN(C)CC2)nc2c1ccn2S(=O)(=O)CC(C)C | < 5.70 | 6.89 | > 15 | 
CC(C)CS(=O)(=O)n1ccc2c(-c3ccc(C(F)(F)F)cc3)cc(N3CCN(C)CC3)nc21.Cl |  |  |  | solubility kinetic at 1 h [3]: 14 µg/mL
CCc1ccc(-c2cc(N3CCN(C)CC3)nc3c2ccn3S(=O)(=O)CC(C)C)cc1 | 6.21 | 7.96 | 56 | 
CC(C)CS(=O)(=O)n1ccc2c(-c3ccccc3C(F)(F)F)cc(N3CCN(C)CC3)nc21 | 6.95 | 7.62 | 5 | 
CC(C)CS(=O)(=O)n1ccc2c(-c3ccc(C(F)(F)F)cc3)cc(N3CCN(C)CC3)nc21.O=C(O)C(O)C(O)C(=O)O |  |  |  | solubility kinetic at 1 h [3]: 11 µg/mL
CN1CCN(c2cc(-c3ccc(C(F)(F)F)cc3)c3ccn(S(=O)(=O)C4CCCCC4)c3n2)CC1 | < 5.70 | 7.82 | > 133 | 
CC(C)CS(=O)(=O)n1ccc2c(-c3ccc(C#N)cc3)cc(N3CCN(C)CC3)nc21 | 6.69 | 8.15 | 29 | 
Br.CC(C)CS(=O)(=O)n1ccc2c(-c3ccc(C(F)(F)F)cc3)cc(N3CCN(C)CC3)nc21 |  |  |  | solubility kinetic at 1 h [3]: 65 µg/mL
CC(C)CS(=O)(=O)n1ccc2c(-c3ccccc3)cc(N3CCN(C)CC3)nc21 | 6.26 | 7.80 | 35 | 
CC(C)CS(=O)(=O)n1ccc2c(-c3ccc4[nH]ccc4c3)cc(N3CCN(C)CC3)nc21 | 6.42 | 8.30 | 76 | 
COc1ccc(-c2cc(N3CCN(C)CC3)nc3c2ccn3S(=O)(=O)CC(C)C)cc1 | 7.66 | 8.70 | 9 | 
CC(C)CS(=O)(=O)n1ccc2c(-c3ccc(C(F)(F)F)cc3)cc(N3CCN(C)CC3)nc21.O=C(O)/C=C/C(=O)O |  |  |  | solubility kinetic at 1 h [3]: 20 µg/mL
CC(C)CS(=O)(=O)n1ccc2c(-c3ccc(C(F)(F)F)cc3)cc(N3CCN(C)CC3)nc21.O=C(O)CC(O)(CC(=O)O)C(=O)O |  |  |  | solubility kinetic at 1 h [3]: 14 µg/mL
CC(C)CS(=O)(=O)n1ccc2c(-c3ccc(O)cc3)cc(N3CCN(C)CC3)nc21 | 6.97 | 7.66 | 5 | 
CC(C)CS(=O)(=O)n1ccc2c(-c3cnn(C)c3)cc(N3CCN(C)CC3)nc21 | < 5.70 | 7.06 | > 23 | 
CC(C)CS(=O)(=O)n1ccc2c(-c3ccc(C(F)(F)F)cc3)cc(N3CCN(C)CC3)nc21 |  |  | 80 | Activity (Mus musculus [9]): Active; Activity (Mus musculus [10]): Active
CC(C)CS(=O)(=O)n1ccc2c(-c3cccnc3)cc(N3CCN(C)CC3)nc21 | < 5.70 | 7.44 | > 55 | 
Cc1cc(-c2cc(N3CCN(C)CC3)nc3c2ccn3S(=O)(=O)CC(C)C)c(C)s1 | 6.19 | 7.92 | 53 | 
CN1CCN(c2cc(-c3ccc(C(F)(F)F)cc3)c3ccn(S(C)(=O)=O)c3n2)CC1 | 5.91 | 7.27 | 22 | 

Continued, in another order:

pKi (D(2) dopamine receptor [1]) | pKi [2] | Compound | Ratio Ki (CHO) | other results
< 5.70 | 8.15 | CN1CCN(c2cc(-c3ccc(C(F)(F)F)cc3)c3ccn(S(=O)(=O)C4CCOCC4)c3n2)CC1 | > 285 | 
7.28 | 8.10 | COCCS(=O)(=O)n1ccc2c(-c3ccc(C(F)(F)F)cc3)cc(N3CCN(C)CC3)nc21 | 6 | 
< 5.70 | 6.64 | CC(C)CS(=O)(=O)n1ccc2c(-c3ccc(=O)[nH]c3)cc(N3CCN(C)CC3)nc21 | > 8 | 
5.77 | 8.52 | CC(C)CS(=O)(=O)n1ccc2c(-c3ccc(C(F)(F)F)cc3)cc(N3CCNCC3)nc21 |  | inhibition (D(2) dopamine receptor [4]): 60%; inhibition [5]: 94%; inhibition [6]: 100%; inhibition [7]: 72%; Papp at 4 h [8]: 92 ×10⁻⁶ cm/s; pIC50 (Cytochrome P450 3A4): > 5.96; pIC50 (Cytochrome P450 2D6): < 5.00
< 5.70 | < 5.70 | CC(C)CS(=O)(=O)n1ccc2c(-c3ccc(C(=O)N(C)C)cc3)cc(N3CCN(C)CC3)nc21 |  | 
7.07 | 6.54 | CC(C)CS(=O)(=O)n1ccc2c(-c3ccc(OCc4ccccc4)cc3)cc(N3CCN(C)CC3)nc21 | 0.3 | 
